Assay results taken from ChEMBL document CHEMBL1139313, “Synthesis and antimalarial activity of new 4-amino-7-chloroquinolyl amides, sulfonamides, ureas and thioureas” (Bioorg Med Chem, 2009).

Legend:
Plasmodium falciparum [1] = test: Antimalarial activity against chloroquine-sensitive Plasmodium falciparum HB3 after 72 hrs; type: functional, organism-based; details: HB3, 72 h
How it was run: (§1)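 SYBR Green I growth assay. Sorbitol-synchronized P. falciparum cultures (>95% ring stage) at final 1% hematocrit and 0.5% parasitemia, exposed to drug dilutions in complete medium for 72 h at 37 °C. Dye added, then 1 h at 37 °C; fluorescence read at 490 nm excitation / 530 nm emission. Each dilution run in triplicate; IC50 averaged over ≥2 separate assays. RI relates Dd2 IC50 to HB3 IC50.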

Plasmodium falciparum [2] = test: Antimalarial activity against chloroquine-resistant Plasmodium falciparum Dd2 after 72 hrs; type: functional, organism-based; details: Dd2, 72 h; how it was run: as §1
[3] = Resistant index, IC50 for chloroquine-resistant Plasmodium falciparum Dd2 to IC50 for chloroquine-sensitive Plasmodium falciparum HB3; type: functional; how it was run: as §1

SMILES | IC50 (Plasmodium falciparum [1]) [nM] | IC50 (Plasmodium falciparum [2]) [nM] | Ratio IC50 [3]
CCN(CC)CCC(=O)NCCCCNc1ccnc2cc(Cl)ccc12 | 29 | > 1000 | –
CN(C)c1ccc(NC(=O)NCCCNc2ccnc3cc(Cl)ccc23)cc1 | 436 | 674 | 1.6
CCN(CCCNc1ccnc2cc(Cl)ccc12)CCNS(=O)(=O)c1cccc2c(N(C)C)cccc12 | 115 | 411 | 3.6
CCN(CCCCCCNc1ccnc2cc(Cl)ccc12)CCNS(=O)(=O)c1cccc2c(N(C)C)cccc12 | 272 | 147 | 0.5
CCN(CC)CCC(=O)NCCCCCNc1ccnc2cc(Cl)ccc12 | 16 | 672 | 41.2
O=C(NCCCNc1ccnc2cc(Cl)ccc12)c1ccccc1Nc1cccc2ccccc12 | > 1000 | > 1000 | –
CN(C)c1ccc(NC(=S)NCCCNc2ccnc3cc(Cl)ccc23)cc1 | 272 | 482 | 1.8
CCN(CCCCCNc1ccnc2cc(Cl)ccc12)CCNS(=O)(=O)c1cccc2c(N(C)C)cccc12 | 70 | 115 | 1.7
CCN(CC)CCC(=O)NCCCCCCNc1ccnc2cc(Cl)ccc12 | 28 | 385 | 12.9
CN1CCOc2cc(S(=O)(=O)NCCCNc3ccnc4cc(Cl)ccc34)ccc21 | 960 | > 1000 | –
CC(C)(C)OC(=O)N[C@H](Cc1c[nH]c2ccccc12)C(=O)NCCCNc1ccnc2cc(Cl)ccc12 | 500 | 764 | 1.5
CN(C)c1cccc(C(=O)NCCCNc2ccnc3cc(Cl)ccc23)c1 | 449 | 792 | 1.8
CN(C)c1cccc2c(S(=O)(=O)NCCCNc3ccnc4cc(Cl)ccc34)cccc12 | 754 | 966 | 1.3
CCN(CCNc1ccnc2cc(Cl)ccc12)CCNS(=O)(=O)c1cccc2c(N(C)C)cccc12 | 18 | 23 | 1.3
O=S(=O)(NCCCNc1ccnc2cc(Cl)ccc12)c1ccc(Oc2ccccc2)nc1 | > 1000 | > 1000 | –
O=C(NCCCNc1ccnc2cc(Cl)ccc12)C(F)(F)C(F)(F)C(F)(F)C(F)(F)C(F)(F)C(F)(F)C(F)(F)F | 166 | 197 | 1.2
COc1ccccc1NC(=O)NCCCNc1ccnc2cc(Cl)ccc12 | 365 | 539 | 1.5
CN(C)c1ccc(NC(=S)NCCCNc2ccnc3cc(Cl)ccc23)c2ccccc12 | 291 | 606 | 2.1
CCN(CCNC(=O)C(F)(F)C(F)(F)C(F)(F)C(F)(F)C(F)(F)C(F)(F)C(F)(F)F)CCNc1ccnc2cc(Cl)ccc12 | 72 | 87 | 1.2
CCN(CCCCNc1ccnc2cc(Cl)ccc12)CCNS(=O)(=O)c1cccc2c(N(C)C)cccc12 | 82 | 125 | 1.5
O=S(=O)(NCCCNc1ccnc2cc(Cl)ccc12)c1cccc2cccnc12 | 453 | 607 | 1.3
CCN(CC)CCC(=O)NCCNc1ccnc2cc(Cl)ccc12 | 32 | 760 | 24.1
CCN(CCNC(=O)C(F)(F)C(F)(F)C(F)(F)F)CCNc1ccnc2cc(Cl)ccc12 | 180 | 556 | 3.1
O=C(NCCCNc1ccnc2cc(Cl)ccc12)c1ccc(F)cc1NCc1ccccc1 | > 1000 | 305 | –
CCN(CCNC(=O)c1cc(C(F)(F)F)cc(C(F)(F)F)c1)CCNc1ccnc2cc(Cl)ccc12 | 97 | 137 | 1.4

SMILES | IC50 (Plasmodium falciparum [1]) [nM] | IC50 (Plasmodium falciparum [2]) [nM] | Ratio IC50 [3]
CCN(CCNC(=O)c1ccc(F)cc1NCc1ccccc1)CCNc1ccnc2cc(Cl)ccc12 | 80 | 199 | 2.5
O=C(NCCCNc1ccnc2cc(Cl)ccc12)c1c(F)c(F)c(F)c(F)c1F | 276 | 510 | 1.9
O=C(NCCCNc1ccnc2cc(Cl)ccc12)c1cc(C(F)(F)F)cc(C(F)(F)F)c1 | 145 | 236 | 1.6
CCN(CCNc1ccnc2cc(Cl)ccc12)CCNS(=O)(=O)c1cccnc1 | 124 | 512 | 4.1
CCN(CC)CCC(=O)NCCCNc1ccnc2cc(Cl)ccc12 | 23 | 559 | 24.4
O=C(NCCCNc1ccnc2cc(Cl)ccc12)c1cccnc1 | > 1000 | > 1000 | –
O=C(NCCCNc1ccnc2cc(Cl)ccc12)c1ccccc1Sc1ccccc1 | > 1000 | > 1000 | –
O=C(NCCCNc1ccnc2cc(Cl)ccc12)c1ccccc1SC1CCCCC1 | > 1000 | > 1000 | –
O=C(NCCCNc1ccnc2cc(Cl)ccc12)c1ccccc1NCCc1ccccc1 | > 1000 | > 1000 | –
O=C(CCc1nc2ccccc2[nH]1)NCCCNc1ccnc2cc(Cl)ccc12 | 756 | > 1000 | –
CC(C)(C)OC(=O)N[C@@H](CCCCNC(=O)OCc1ccccc1)C(=O)NCCCNc1ccnc2cc(Cl)ccc12 | 902 | > 1000 | –
CCN(CCNc1ccnc2cc(Cl)ccc12)CCNS(=O)(=O)c1ccc2c(c1)OCCN2C | 171 | 286 | 1.7
COc1cc([N+](=O)[O-])ccc1NC(=S)NCCCNc1ccnc2cc(Cl)ccc12 | 208 | 801 | 3.9
CCN(CCNc1ccnc2cc(Cl)ccc12)CCNS(=O)(=O)c1ccc(Oc2ccccc2)nc1 | 140 | 274 | 2
CCN(CCCC(C)Nc1ccnc2cc(Cl)ccc12)CCNS(=O)(=O)c1cccc2c(N(C)C)cccc12 (stereo not given) | 220 | 260 | 1.2
O=C(NCCCNc1ccnc2cc(Cl)ccc12)c1ccc(O)nc1 | > 1000 | > 1000 | –
CC(C)(C)OC(=O)N[C@@H](Cc1c[nH]c2ccccc12)C(=O)NCCCNc1ccnc2cc(Cl)ccc12 | 479 | > 1000 | –
Nc1ccc(N)c(C(=O)NCCCNc2ccnc3cc(Cl)ccc23)c1 | 179 | 651 | 3.6
COc1cc([N+](=O)[O-])ccc1NC(=O)NCCCNc1ccnc2cc(Cl)ccc12 | 281 | > 1000 | –
COc1ccc(NC(=S)NCCCNc2ccnc3cc(Cl)ccc23)cc1 | 229 | 353 | 1.5
O=C(NCCCNc1ccnc2cc(Cl)ccc12)C(F)(F)C(F)(F)C(F)(F)F | 234 | 277 | 1.2
CCN(CCNC(=O)c1c(F)c(F)c(F)c(F)c1F)CCNc1ccnc2cc(Cl)ccc12 | 118 | 314 | 2.7
COc1ccc(NC(=O)NCCCNc2ccnc3cc(Cl)ccc23)cc1 | 316 | 596 | 1.9
CCN(CCNc1ccnc2cc(Cl)ccc12)CCNS(=O)(=O)c1cccc2cccnc12 | 310 | 443 | 1.4
CC(C)(C)OC(=O)N1CCC[C@H]1C(=O)NCCCNc1ccnc2cc(Cl)ccc12 | > 1000 | > 1000 | –
